According to ChEMBL document CHEMBL4316635, “Synthesis, Structure Revision, and Cytotoxicity of Nocarbenzoxazole G” (J Nat Prod, 2019):
pIC50: −log10 of the molar value.

Legend:
HepG2 = test: Cytotoxicity in human HepG2 cells assessed as reduction in cell viability incubated for 48 hrs by CCK8 assay; format: functional, cell-based; details: HepG2, 48 h
Summary of the method: (§1)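 Exponentially growing cells, routinely kept in DMEM or RPMI1640 (line-dependent) with 10% FBS, penicillin/streptomycin at 37 °C and 5% CO₂, were seeded at 1.0 × 10⁴ cells/well in triplicate. The next day they were treated at 1.25–20 μM for 48 h. CCK-8 reagent was then added for 1 h and absorbance read at 450 nm. Controls received medium with 0.5% (v/v) DMSO.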

Hep 3B2 = test: Cytotoxicity in human Hep3B cells assessed as reduction in cell viability incubated for 48 hrs by CCK8 assay; format: functional, cell-based; summary of the method: as §1
HeLa = test: Cytotoxicity in human HeLa cells assessed as reduction in cell viability incubated for 48 hrs by CCK8 assay; format: functional, cell-based; summary of the method: as §1
MDA-MB-231 = test: Cytotoxicity in human MDA-MB-231 cells assessed as reduction in cell viability incubated for 48 hrs by CCK8 assay; format: functional, cell-based; details: MDA-MB-231, 48 h; summary of the method: as §1
MCF7 = test: Cytotoxicity in human MCF7 cells assessed as reduction in cell viability incubated for 48 hrs by CCK8 assay; format: functional, cell-based; details: MCF7, 48 h; summary of the method: as §1
T98G = test: Cytotoxicity in human T98G cells assessed as reduction in cell viability incubated for 48 hrs by CCK8 assay; format: cell-based; summary of the method: as §1

## OCc1ccc2oc(-c3ccc(Cl)cc3)nc2c1
HepG2
  pIC50: < 4.70
Hep 3B2
  pIC50: < 4.70
HeLa
  pIC50: 4.80
MDA-MB-231
  pIC50: < 4.70
MCF7
  pIC50: < 4.70
T98G
  pIC50: < 4.70

## OCc1ccc2oc(-c3ccc(O)c(Cl)c3)nc2c1
HepG2
  pIC50: < 4.70
Hep 3B2
  pIC50: < 4.70
HeLa
  pIC50: 4.96
MDA-MB-231
  pIC50: < 4.70
MCF7
  pIC50: < 4.70
T98G
  pIC50: < 4.70

## Cc1cc(-c2nc3cc(CO)ccc3o2)cc(C)c1N
HepG2
  pIC50: < 4.70
Hep 3B2
  pIC50: < 4.70
HeLa
  pIC50: 4.72
MDA-MB-231
  pIC50: < 4.70
MCF7
  pIC50: < 4.70
T98G
  pIC50: < 4.70

## OCc1ccc2oc(-c3ccc(O)cc3)nc2c1
HepG2
  pIC50: < 4.70
Hep 3B2
  pIC50: < 4.70
HeLa
  pIC50: 5.33
MDA-MB-231
  pIC50: < 4.70
MCF7
  pIC50: < 4.70
T98G
  pIC50: < 4.70

## COc1cc(O)ccc1-c1nc2cc(CO)ccc2o1
HepG2
  pIC50: < 4.70
Hep 3B2
  pIC50: < 4.70
HeLa
  pIC50: 5.54
MDA-MB-231
  pIC50: < 4.70
MCF7
  pIC50: < 4.70
T98G
  pIC50: < 4.70

## COc1cc(-c2nc3cc(CO)ccc3o2)ccc1O
HepG2
  pIC50: < 4.70
Hep 3B2
  pIC50: < 4.70
HeLa
  pIC50: 5.24
MDA-MB-231
  pIC50: < 4.70
MCF7
  pIC50: < 4.70
T98G
  pIC50: < 4.70

## OCc1ccc2oc(-c3ccc4cc(O)ccc4c3)nc2c1
HepG2
  pIC50: < 4.70
Hep 3B2
  pIC50: < 4.70
HeLa
  pIC50: 6.25
MDA-MB-231
  pIC50: < 4.70
MCF7
  pIC50: < 4.70
T98G
  pIC50: < 4.70

## OCc1ccc2oc(-c3ccc4[nH]ccc4c3)nc2c1
HepG2
  pIC50: < 4.70
Hep 3B2
  pIC50: < 4.70
HeLa
  pIC50: 5.05
MDA-MB-231
  pIC50: < 4.70
MCF7
  pIC50: < 4.70
T98G
  pIC50: < 4.70
